High-throughput results: PubChem BioAssay, several laboratories
bovine MsrA act – bovine methionine sulfoxide reductase A activation | purified bovine MsrA, absorbance read-out | activation, % at 10.6 µM | 0.3% of 360,000 active | AID 602163; in the data active means activation above about 7.5%
AHR act – activators of human aryl hydrocarbon receptor | AHR-responsive luciferase reporter cells, luminescence | activation, % at 5 µM | 2.5% of 320,000 active; in the data active means activation above about 47%
Tb MetRS inh – Trypanosoma brucei MetRS inhibition. inhibition, % at 11.9 µM. purified T. brucei MetRS, ATP depletion, Kinase-Glo luminescence. 0.4% of 360,000 active;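 active means inhibition above a per-plate cutoff of the control wells' mean inhibition plus 3 SD, cut at about 5.5% in these data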
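Material: parasite MetRS enzyme / Replication: singlicate, one well per compound / Signal: luminescence of leftover ATP / Schedule: 2 h aminoacylation at 25 °C after 15 min preincubation / Medium: HEPES-MgCl2-KCl buffer plus DTT, spermine, BSA, pyrophosphatase / Doses: 11.9 µM single point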
AI-2 QS mod – Vibrio harveyi AI-2 quorum sensing modulation | Vibrio harveyi JMH597 AI-2 luminescence/OD600 ratio, 9 h; stronger effect = lower value; strain lacks LuxN and CqsS sensors; 0 = neutral-control median | activity change, % at 7.5 µM | AID 2094 | 0.4% of 300,000 active; in the data active means activity change below about -75%, passing the limit was not always enough; inconclusive means no clear call, values can overlap the other calls;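 further: luminescence divided by OD600 gain over 9 h not by final OD600 alone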
m5-HT2A agonist – mouse HTR2A agonism via beta-arrestin recruitment. CHO-K1 mHTR2A beta-arrestin complementation, luminescence; percent of 30 µM serotonin response. activation, % at 7.6 µM. 0.66% of 360,000 active. AID 624169;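 active means activation above a run cutoff, the mean activation of all tested compounds plus 3 SD, cut at about 14% in these data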
Target sequence (P35363 whole entry, looked up): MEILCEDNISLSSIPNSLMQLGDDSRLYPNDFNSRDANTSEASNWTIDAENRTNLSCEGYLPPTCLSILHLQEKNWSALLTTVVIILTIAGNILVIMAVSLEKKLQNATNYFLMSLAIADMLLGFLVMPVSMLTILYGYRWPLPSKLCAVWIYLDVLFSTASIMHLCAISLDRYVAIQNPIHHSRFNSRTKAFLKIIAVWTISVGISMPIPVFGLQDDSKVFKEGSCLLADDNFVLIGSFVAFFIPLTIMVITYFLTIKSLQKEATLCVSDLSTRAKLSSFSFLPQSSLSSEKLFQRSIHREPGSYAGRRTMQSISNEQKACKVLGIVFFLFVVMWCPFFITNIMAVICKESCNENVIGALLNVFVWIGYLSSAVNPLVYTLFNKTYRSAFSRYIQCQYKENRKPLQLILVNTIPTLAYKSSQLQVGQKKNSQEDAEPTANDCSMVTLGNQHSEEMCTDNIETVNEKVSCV
MsrA inhibitor – inhibits bovine methionine sulfoxide reductase A; AID 651718; inhibition, % at 15.5 µM; 0.75% of 360,000 active; purified bovine MsrA, absorbance read-out; in the data active means inhibition above about 4.5%
JMH597 growth – retest: blocks Vibrio harveyi JMH597 growth; shares compounds with AI-2 QS mod; OD600 absorbance, 9 h; lacks LuxN and CqsS sensors; growth inhibition, % at 7.5 µM; 1% of 750 active;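 active means every replicate shows growth inhibition above 50%; inconclusive means at least half, but not all, replicates pass that cutoff; inactive means fewer than half of replicates pass it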
BB721 const-QS lum – retest counter-screen: BB721 constitutive quorum sensing luminescence decrease; 95% of 750 active; shares compounds with AI-2 QS mod; Vibrio harveyi BB721 luminescence, 9 h; AID 2727; inhibition, % at 7.5 µM;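 active means inhibition above about 80% in every replicate, not just on average, limit read from the data; inconclusive means at least half of replicates past the limit, but not all; inactive means fewer than half of replicates past the limit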
BB721 growth – retest Vibrio harveyi BB721 growth inhibition; shares compounds with AI-2 QS mod; OD600 absorbance, 9 h; growth inhibition, % at 7.5 µM; 3% of 750 active; AID 2728;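 active means every replicate shows growth inhibition above 50%; inconclusive means at least half but not all replicates above 50% inhibition; inactive means under half of replicates above 50% inhibition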
JMH597 AI-2 mod – Vibrio harveyi AI-2 signaling luminescence modulation – JMH597 strain, confirmation; Vibrio harveyi JMH597 AI-2 quorum sensing luminescence, 9 h; luxN and CqsS knockout, AI-2 only; AID 2736; shares compounds with AI-2 QS mod; 97% of 750 active; inhibition, % at 7.5 µM;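 active means every replicate shows more than 75% inhibition of signal versus neutral control wells; inconclusive means half to three quarters of replicates exceed 75% inhibition; inactive means fewer than half of replicates exceed 75% inhibition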
Numbers stand for hits; i = inactive; ? = inconclusive; nt = no result shown. Hits are enriched below; roughly 4.4% of the tested compounds scored in any of these assays.

SMILES | bovine MsrA act | AHR act | Tb MetRS inh | AI-2 QS mod | m5-HT2A agonist | MsrA inhibitor | JMH597 growth | BB721 const-QS lum | BB721 growth | JMH597 AI-2 mod
CC1CCN(C(=O)COC(=O)c2cc(Cl)c3c(c2)OCO3)CC1 | i | i | i | nt | i | i | nt | nt | nt | nt
O=C1N(Cc2cccc(Cl)c2)C[C@@H]2C[C@@H](c3cccc4ncccc34)N3CCC[C@@]123 | i | i | i | i | i | i | nt | nt | nt | nt
Cc1cccc(NC2=C(C#N)C(=O)NC3(CCCC3)S2)c1 | i | i | i | i | i | i | nt | nt | nt | nt
COc1cc(/C=C/C(=O)O)ccc1OS(=O)(=O)c1c(C)c(C)cc(C)c1C | i | i | i | nt | i | i | nt | nt | nt | nt
CC1(O)c2ccccc2C(=O)N1Cc1ccccc1 (stereo not drawn) | i | i | i | i | i | i | nt | nt | nt | nt
CCCCNc1c(-c2cccc(-c3ccc(OC)cc3)c2)nc2ccc(C)cn12 | i | i | i | i | i | i | nt | nt | nt | nt
CCCNC(=O)C1CCN(S(=O)(=O)c2c(C)noc2/C=C\c2ccc(OC)cc2)CC1 | i | i | i | i | i | i | nt | nt | nt | nt
O=C(COC(=O)c1ccc(Cl)s1)c1cc2ccccc2o1 | i | i | i | -95 | i | i | i | 99 | i | 99
O=S(=O)(N/N=C\C=C\c1ccccc1)c1ccc(Cl)cc1 | i | i | i | -94 | i | i | i | 99 | i | 100
Fc1ccccc1CSc1nnc(-c2ccccc2)o1 | i | i | i | -93 | i | i | i | 98 | i | 98
Cc1ccc(CNC(=O)Nc2ccccc2)cc1 | i | i | i | -91 | i | i | i | 97 | i | 97
c1ccc(CSc2nnc(-c3ccncc3)o2)cc1 | i | i | i | -88 | i | i | i | 95 | i | 96
O=C(CSc1cc(Cl)ccc1Cl)NCCN1C(=O)CSC1=O | i | i | i | nt | i | i | nt | nt | nt | nt
CCOC(=O)C1=C(C)NC(=S)NC1C (stereo not drawn) | i | i | i | -82 | i | i | i | i | i | i
Cc1ccc(NC(=O)CCCC2CCCCC2)c(O)c1 | i | i | i | -91 | i | i | i | 97 | i | 98
O=C(NCc1ccccc1Cl)C(=O)c1c[nH]c2ccccc12 | i | i | i | -83 | i | i | i | 94 | i | 95
Cc1ccc(CNC(=O)Nc2ccc(Cl)cc2)cc1 | i | i | i | -83 | i | i | i | 86 | i | 90
c1ccc(CSc2nnc(-c3ccco3)o2)cc1 | i | i | i | -87 | i | i | i | 95 | i | 96
CC(C)(C)c1ccc(OCC(=O)N2CCN(c3ncccn3)CC2)cc1 | i | i | i | -86 | i | nt | i | 93 | i | 95
CCCCc1c(-c2ccccc2OC)ncn1Cc1cccc(OC)c1 | nt | nt | nt | nt | nt | i | nt | nt | nt | nt
Cc1noc(C)c1CSCC(=O)Nc1nc2ccccc2s1 | i | i | i | i | i | i | nt | nt | nt | nt
Cc1ccc(CSc2nnc(-c3ccco3)o2)cc1 | i | i | i | -82 | i | i | i | 96 | i | 98
COc1cccc(OCc2cc(/C=N/Nc3ccc(C(=O)O)cc3)ccc2OC)c1 | i | i | i | -84 | i | i | i | 92 | i | 95
CO/N=C\CC(=O)Nc1ccc(Oc2ccccc2)cc1 | i | i | i | -80 | i | i | i | 84 | i | 91
N/C(=N\OC(=O)Cc1ccc(Cl)cc1)c1ccccn1 | i | i | i | -87 | i | i | i | 91 | i | 93
SMILES | bovine MsrA act | AHR act | Tb MetRS inh | AI-2 QS mod | m5-HT2A agonist | MsrA inhibitor | JMH597 growth | BB721 const-QS lum | BB721 growth | JMH597 AI-2 mod
O=C(O)c1ccc(N/N=C/c2ccc(-c3ccc(Cl)cc3Cl)o2)cc1 | i | i | i | -90 | i | i | i | 98 | i | 97
Cc1cccc(Oc2coc3cc(O)ccc3c2=O)c1 | i | i | i | -87 | i | i | i | 98 | i | 98
CCn1cnc2c(Nc3cccc(Cl)c3)nc(C#N)nc21 | i | i | i | nt | i | i | nt | nt | nt | nt
O=C(O)C1=C[C@H](C2CC2)C[C@H](OCc2ccc(CO)cc2)O1 | i | i | i | i | i | i | nt | nt | nt | nt
Cc1cc(NS(=O)(=O)c2ccc(NC(=O)COc3ccc(Cl)cc3)cc2)no1 | i | i | i | -87 | i | i | i | 93 | i | 91
CCOC(=O)Oc1ccc2c(=O)c(Oc3cccc(C)c3)coc2c1 | i | i | i | -85 | i | i | 75 | 97 | ? | 97
Cc1ccc(-c2nn3c(C)nnc3s2)cc1NC(=O)c1ccc(Br)o1 | i | i | i | i | i | i | nt | nt | nt | nt
COc1ccccc1NC(=O)c1ccccc1C(=O)Nc1ccccc1OC | i | i | i | i | i | i | nt | nt | nt | nt
Cc1ccc(OCCC(=O)Nc2ccc(F)c(F)c2)cc1 | i | i | i | -86 | i | i | i | 94 | i | 94
Cc1ccc(CSc2nnc(-c3cccnc3)n2N)cc1 | i | i | i | -90 | i | i | i | 96 | i | 97
CC(Cc1cccnc1)NC(=O)c1cc(COc2c(F)cccc2F)on1 (stereo not drawn) | i | 48 | i | ? | i | i | i | 88 | i | 92
COc1cccc(Oc2cn[nH]c2-c2ccc(O)cc2O)c1 | i | i | i | -84 | i | i | ? | 98 | ? | 99
COc1ccc(CC(=O)O/N=C(\N)c2ccc(C)cc2)cc1 | i | i | i | -89 | i | i | i | 96 | i | 97
COC(=O)[C@@]12C[C@@H](CC(=O)N3CCN(C(=O)C4CC4)CC3)C(=O)N(CCc3ccc(OC)c(OC)c3)C1=CCC(C)(C)C2 | nt | nt | i | nt | i | i | nt | nt | nt | nt
COc1ccc(NC(=O)CSCC(=O)N(C)CC(=O)Nc2ccc(Cl)c(C(F)(F)F)c2)cc1 | i | i | i | -80 | i | i | i | 89 | i | 91
O=C(C[n+]1ccc(Cc2ccccc2)cc1)Nc1ccc([N+](=O)[O-])cc1Cl | i | i | i | i | i | i | nt | nt | nt | nt
CCN(CC(=O)Nc1c(F)cccc1F)C(=O)c1ccc(=O)n(C)n1 | i | nt | i | nt | i | i | nt | nt | nt | nt
CCn1cc(Br)c(C(=O)Nc2ccccc2C(=O)OC)n1 | i | i | i | i | i | i | nt | nt | nt | nt
COc1ccc(S(=O)(=O)c2nnn(-c3cccc(Cl)c3)c2N)cc1 | i | i | i | ? | i | i | i | 99 | i | 100
COc1ccc(-c2nnc(SCc3cccc(C#N)c3)o2)cc1 | i | i | i | i | i | i | nt | nt | nt | nt
O=C(CN1C(=O)NC2(CCCCCC2)C1=O)N1CCCCC1 | i | i | i | nt | i | i | nt | nt | nt | nt
